Calls of active or inactive are those of the source. No cut-off for these calls is given here.
Assays:
[1] = target: T1, Retinal dehydrogenase 2 (Gallus gallus) (UniProt O93344); experiment: Inhibition of N-terminal His6-tagged recombinant chick RALDH2 expressed in Escherichia coli BL21(DE3) cells at 250 nM using RAL as substrate assessed as remaining activity preincubated for 10 mins followed by all-trans-retinaldehyde and substrate addition measured after 30 mins in presence of NAD+ by fluorescence assay
T1 sequence (whole entry): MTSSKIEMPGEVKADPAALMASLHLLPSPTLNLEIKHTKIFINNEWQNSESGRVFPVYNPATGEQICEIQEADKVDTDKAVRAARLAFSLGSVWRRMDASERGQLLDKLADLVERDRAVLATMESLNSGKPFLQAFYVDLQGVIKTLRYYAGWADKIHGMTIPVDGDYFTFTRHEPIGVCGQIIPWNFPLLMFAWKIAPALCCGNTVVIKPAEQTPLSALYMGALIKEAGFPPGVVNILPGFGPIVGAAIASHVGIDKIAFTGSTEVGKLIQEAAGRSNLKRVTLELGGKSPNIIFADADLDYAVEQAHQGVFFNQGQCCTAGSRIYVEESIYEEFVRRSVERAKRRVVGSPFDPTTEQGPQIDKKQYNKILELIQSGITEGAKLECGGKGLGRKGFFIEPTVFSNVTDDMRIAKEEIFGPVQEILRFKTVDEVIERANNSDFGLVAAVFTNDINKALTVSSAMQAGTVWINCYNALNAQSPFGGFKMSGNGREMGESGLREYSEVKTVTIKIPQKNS
Outline: (§1)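 Chick RALDH2 (91 nM) pre-incubated with 250 nM inhibitor for 0–80 min at 37°C, alone or with 250 μM retinaldehyde or 250 μM NAD+. Reaction then started with the missing substrate and/or cofactor (250 μM retinaldehyde, 4 mM NAD), 30 min at 37°C. Fluorimetric NADH; % activity remaining. Triplicates.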

Retinal dehydrogenase 2 [2] = target: T2, Retinal dehydrogenase 2 (Homo sapiens, UniProt O94788); experiment: Inhibition of N-terminal His6-tagged recombinant human RALDH2 using RAL as substrate measured after 30 mins in presence of NADH by Morrison's plot analysis
T2 sequence (O94788 whole entry): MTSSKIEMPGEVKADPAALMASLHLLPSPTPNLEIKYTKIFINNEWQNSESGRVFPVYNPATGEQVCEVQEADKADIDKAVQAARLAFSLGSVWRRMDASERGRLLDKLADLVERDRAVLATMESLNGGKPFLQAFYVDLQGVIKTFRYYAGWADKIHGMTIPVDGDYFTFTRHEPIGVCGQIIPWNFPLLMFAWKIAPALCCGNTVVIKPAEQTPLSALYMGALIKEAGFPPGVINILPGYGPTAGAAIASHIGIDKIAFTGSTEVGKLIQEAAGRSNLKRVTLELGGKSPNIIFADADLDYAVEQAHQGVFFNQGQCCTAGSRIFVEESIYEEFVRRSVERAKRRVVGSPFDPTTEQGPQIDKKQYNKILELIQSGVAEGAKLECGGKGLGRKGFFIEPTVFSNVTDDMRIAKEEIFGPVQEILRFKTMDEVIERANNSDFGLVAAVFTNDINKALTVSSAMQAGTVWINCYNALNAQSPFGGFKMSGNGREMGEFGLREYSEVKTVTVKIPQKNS
Outline: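 Ki obtained by fitting the Morrison tight-binding equation to the 20-min pre-incubation retinaldehyde/NADH fluorescence inhibition data. Inputs were enzyme concentration (RALDH1 0.358, RALDH2 0.091, RALDH3 0.355, hRALDH2 0.176 μM), substrate concentration and Km. Triplicates from 3–5 independent experiments.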

[3] = target: T1, Retinal dehydrogenase 2 (Gallus gallus); experiment: Inhibition of N-terminal His6-tagged recombinant chick RALDH2 expressed in Escherichia coli BL21(DE3) cells up to 500 nM using RAL as substrate assessed as inactivation rate constant preincubated up to 40 mins followed by substrate addition and measured after 30 mins in presence of NADH by fluorescence assay
Outline: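 Chick RALDH2 pre-incubated 10, 20 and 40 min with 0–500 nM inhibitor, then assayed with retinaldehyde/NAD+ by fluorimetric NADH. kobs taken from linear regression of log % activity remaining versus pre-incubation time. KI and kinact obtained by nonlinear regression of kobs versus inhibitor concentration.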

[4] = target: T1, Retinal dehydrogenase 2 (Gallus gallus); experiment: Inhibition of N-terminal His6-tagged recombinant chick RALDH2 expressed in Escherichia coli BL21(DE3) cells at 250 nM using RAL as substrate assessed as remaining activity incubated up to 80 mins in presence of all-trans-retinaldehyde folowed by substrate addition and measured after 30 mins in presence of NAD+ by fluorescence assay; outline: as §1
[5] = target: T1, Retinal dehydrogenase 2 (Gallus gallus); experiment: Inhibition of RALDH2 in choroidal cytosol fraction from control chick assessed as inhibition of ATRA synthesis at 0.1 to 6 uM pre-incubated for 20 mins followed by […] addition and measured after 30 mins by HPLC analysis
Retinal dehydrogenase 2 [6] = target: T3, Retinal dehydrogenase 2 (Gallus gallus, UniProt O93344); experiment: Inhibition of N-terminal His6-tagged recombinant chick RALDH2 expressed in Escherichia coli BL21(DE3) cells using RAL as substrate preincubated for 20 mins followed by substrate addition and measured after 30 mins in presence of NADH by fluorescence assay
T3 sequence (O93344 whole entry): T1 sequence (whole entry)
Outline: (§2)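 Purified His-tagged recombinant enzyme in dialysis buffer with 2 mM DTT. Amounts were chick RALDH1 2 μg (0.358 μM), chick RALDH2 0.5 μg (0.091 μM), chick RALDH3 2 μg (0.355 μM) and human RALDH2 1 μg (0.176 μM). Enzyme pre-incubated 20 min at 37°C with 0–10 μM inhibitor in DMSO. Reaction started with final 4 mM NAD+ in pyrophosphate pH 8.2 buffer plus 250 μM retinaldehyde, 30 min at 37°C. NADH read fluorimetrically (Ex/Em 540/590) against a standard curve. Triplicates, 3–5 experiments.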

[7] = target: T4, Retinal dehydrogenase 2 (Homo sapiens) (UniProt O94788); experiment: Inhibition of RALDH2 (unknown origin) […] assessed as time dependence ratio (kinact/KI)
T4 sequence (whole entry): T2 sequence (O94788 whole entry)

[8] = target: T5, Aldehyde dehydrogenase 1A1 (Gallus gallus, UniProt P27463); experiment: Inhibition of N-terminal His6-tagged recombinant chick RALDH1 expressed in Escherichia coli BL21(DE3) cells using RAL as substrate preincubated for 20 mins followed by substrate addition and measured after 30 mins in presence of NADH by fluorescence assay; outline: as §2
T5 sequence (P27463 whole entry): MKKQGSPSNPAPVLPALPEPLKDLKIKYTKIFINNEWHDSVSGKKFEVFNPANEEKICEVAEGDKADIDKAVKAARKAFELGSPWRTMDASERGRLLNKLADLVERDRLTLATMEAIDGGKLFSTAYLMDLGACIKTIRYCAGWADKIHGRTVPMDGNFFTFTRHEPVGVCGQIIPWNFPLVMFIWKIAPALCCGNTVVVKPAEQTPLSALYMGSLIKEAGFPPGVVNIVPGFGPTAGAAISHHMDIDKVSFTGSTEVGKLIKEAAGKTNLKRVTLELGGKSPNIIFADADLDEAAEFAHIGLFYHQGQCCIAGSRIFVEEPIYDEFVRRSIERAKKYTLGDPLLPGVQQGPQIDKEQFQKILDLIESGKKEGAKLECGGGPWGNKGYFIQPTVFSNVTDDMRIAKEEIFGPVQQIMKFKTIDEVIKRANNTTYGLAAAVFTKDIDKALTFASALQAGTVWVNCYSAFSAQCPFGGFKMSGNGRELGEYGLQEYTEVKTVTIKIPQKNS

Gallus gallus = species on record: Gallus gallus; experiment: Inhibition of N-terminal His6-tagged recombinant chick RALDH3 expressed in Escherichia coli BL21(DE3) cells at 250 nM using RAL as substrate assessed as Km preincubated for 20 mins followed by substrate addition and measured after 30 mins in presence of NADH by fluorescence assay (reference value: 84.45 +/- 30.99 microM)

SMILES: CC1=C(/C=C/C(C)=C/C=C/C(C)=C/C(=O)C(Cl)Cl)C(C)(C)CCC1
- Activity [1]: 30.4%
- Ki (Retinal dehydrogenase 2 [2]): 64.3 nM
- Kinact [3]: 0.0159 min⁻¹
- inhibition [4]: Active
- inhibition [5]: 92 to 99%
- IC50 (Retinal dehydrogenase 2 [6]): 55 nM
- kinact/KI [7]: 1550 to 233000 M⁻¹ s⁻¹
- IC50 [8]: 435 nM
- Km (Gallus gallus): 46.1 µM
